For data set [1], the system named is MCF7. Kind of data set: Cytotoxicity against human MCF7 cells incubated for 72 hrs under normoxic condition by MTT assay. Type of data set: functional, cell-based. The note with it: MCF7, 72 h. In a few lines: (§1)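 MCF-7 cells seeded at 2 × 10^4 cells/100 µL in duplicate and preincubated 24 h. Serial dilutions added, then 72 h at 20% O2 (normoxia) or 1% O2 (hypoxia, modular chamber). Viability by MTT under normoxia. Values are mean ± SD of three independent experiments.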
Background: Tetrazolium dyes change colour on reduction, which living cells bring about.

Data set [2] deals with K562. Kind of data set: Cytotoxicity against human K562 cells measured after 72 hrs by MTT assay. Type of data set: functional, cell-based. To be noted: K562, 72 h.
The nature of data set [3]: Stability of the compound at -20 degreeC incubated for 3 days. The class given is physicochemical. To be noted: 72 h.
Data set [4] concerns MCF7. Kind of data set: Selectivity index, ratio of IC50 for human MCF7 cells under hypoxic condition to IC50 for human MCF7 cells under normoxic condition. The class given is functional. Summed up: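 Index computed as IC50(hypoxia)/IC50(normoxia) in MCF-7 cells, each from a 72 h MTT assay at 1% or 20% O2.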
For data set [5], the system named is Staphylococcus aureus. Kind of data set: Antibacterial activity against Staphylococcus aureus measured after 24 hrs by turbidimetric based microdilution method. The class given is functional. Summed up: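 S. aureus grown 18 h at 37 °C in MH broth, diluted 50-fold and regrown to OD600 0.8–1.0, then diluted ten-fold serially to about 1 × 10^4 CFU/mL. Compounds two-fold serially diluted, 64 to 0.0625 µg/mL. MIC read by visual turbidity after 24 h at 37 °C.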

Data set [6] can be described thus: Half life in Sprague-Dawley rat plasma at 1 mg/ml by HPLC analysis. Type of data set: ADME, cell-free. Summed up: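 SD rat plasma diluted to 50% in water, prewarmed to 37 °C. 40 µL of a 1 mg/mL ACN stock added per 1 mL plasma. Samples taken at 0–1440 min, proteins precipitated with ACN containing internal standard, centrifuged. Supernatant quantified by C18 HPLC using the internal standard method.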

The test system of data set [7] is MCF7. As to the kind of experiment: Cytotoxicity against human MCF7 cells incubated for 72 hrs under hypoxic condition by MTT assay. The note with it: MCF7, 72 h. The class given is functional, cell-based. In a few lines: as §1
Data set [8] deals with K562. Kind of data set: Induction of apoptosis in human K562 cells at 0.5 to 2 uM measured after 24 to 48 hrs by Annexin V-FITC/propidium iodide staining based flow cytometry. The class given is functional, cell-based. Summed up: (§2)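 K562 cells seeded at 1 × 10^5 per well and treated 24 h and 48 h. Cells washed in PBS, resuspended in binding buffer, stained in the dark with annexin V-FITC and PI for 15 min, then analysed by flow cytometry within 1 h. Values are mean ± SD of three independent experiments.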
(In flow cytometry, cells or beads pass a laser one at a time.)

The subject of data set [9] is K562. Kind of data set: Cytotoxicity against CM-Dil-labeled human K562 cells xenografted in wild-type zebrafish AB assessed as cell growth inhibition at 50 ug/ml measured after 2 days by fluorescence microscopic method relative to control. Type of data set: functional. In a few lines:
(§3)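 Wild-type AB zebrafish at 2 dpf yolk-injected with about 200 CM-DiI-labelled K562 cells, held at 35 °C to 3 dpf. Single waterborne dose in 0.1% DMSO aqueous solution, 30 fish per well. Then 2 days at 35 °C. 10 fish imaged by fluorescence microscopy and tumour-cell fluorescence intensity compared with vehicle control.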
(Xenograft models place foreign cells or tissue in a host animal.)

Data set [10] is described as follows: Stability of the compound at -20 degreeC incubated for one month. To be noted: 730.5 h. The class given is physicochemical.
Data set [11] is described as follows: Toxicity in wild-type zebrafish AB assessed as mortality at 0.8 ug/ml. The note with it: in vivo. The arrangement: species or system Danio rerio. Summed up:
(§4)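 Wild-type AB zebrafish were randomly allocated to wells, 30 fish per well, and exposed to the test agent at a range of concentrations.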

The test system of data set [12] is K562. As to the kind of experiment: Cytotoxicity against CM-Dil-labeled human K562 cells xenografted in wild-type zebrafish AB assessed as cell growth inhibition at 5.6 ug/ml measured after 2 days by fluorescence microscopic method relative to control. Type of data set: functional. In a few lines: as §3
For data set [13], the system named is K562. Kind of data set: Cytotoxicity against CM-Dil-labeled human K562 cells xenografted in wild-type zebrafish AB assessed as cell growth inhibition at 16.7 ug/ml measured after 2 days by fluorescence microscopic method relative to control. Type of data set: functional. In a few lines:
as §3

The nature of data set [14]: Toxicity in wild-type zebrafish AB assessed as mortality at 4 ug/ml. To be noted: in vivo. Also on record: species or system Danio rerio. In a few lines:
as §4

Data set [15] is filed under the species Danio rerio. Kind of data set: (§5) Toxicity in wild-type zebrafish AB assessed as mortality at 100 ug/ml. To be noted: in vivo. Summed up: as §4
Data set [16] can be described thus: Toxicity in wild-type zebrafish AB assessed as mortality at 50 ug/ml. Also on record: species or system Danio rerio. The note with it: in vivo. In a few lines:
as §4

The nature of data set [17]: Toxicity in wild-type zebrafish AB assessed as mortality at 20 ug/ml. To be noted: in vivo. Also on record: species or system Danio rerio. In a few lines: as §4
Data set [18] relates to K562. As to the kind of experiment: Induction of apoptosis in human K562 cells at 5 to 15 uM measured after 24 to 48 hrs by Annexin V-FITC/propidium iodide staining based flow cytometry. The class given is functional, cell-based. In a few lines:
as §2

Data set [19] is described as follows: as §5. Also on record: species or system Danio rerio. The note with it: AB wild-type, in vivo. In a few lines:
as §4

In brackets after ≈: the same amount, converted by molar mass. Activity calls are given as the source filed them.

The IC50 is the concentration needed to halve the response being measured. For orientation: MIC means the lowest concentration found to suppress growth. As usually defined, the half-life is the time needed for the level to fall by half in the phase considered. Read a high half-life as slow loss. With `C=C1/C=C/C(=O)N[C@@H](C)C(=O)N[C@H](C(C)C)C(=O)O[C@H]([C@@H](C)CCCCCC)[C@@H](CCO)C(=O)N1`, the IC50 came to 12.3 µM in data set [1], 4.86 µM in data set [2] and 9.17 µM in data set [7]. In addition, the Stability result in data set [3] is given as “Unstable”. Further, the “Ratio IC50” value in [4] turned out to be 0.74. Further, in data set [5], the MIC is 8 µg/mL (≈ 16.2 µM). Further, in [6], the half-life at 1 mg/ml is 32.4 min.

The term mortality denotes the share of the test organisms that died. In the case of `C=C1/C=C/C(=O)N[C@H](C)C(=O)N[C@@H](C(C)C)C(=O)O[C@@H]([C@H](C)CCCCCC)[C@H](CCO[Si](c2ccccc2)(c2ccccc2)C(C)(C)C)C(=O)N1`, in data set [8], the outcome was Active. The “growth inhibition (GI)” value in [9] is listed as 75%; in data set [12], 66%; in data set [13] it was 70%. Further, the IC50 in [1] is 6.26 µM; in data set [2], 0.64 µM; in data set [7] it was 6.81 µM. Also, the Stability entry in data set [10] is reported as “Stable”. Also, the mortality at 0.8 ug/ml in data set [11] turned out to be 0%. The “Ratio IC50” value in [4] is reported as 1.09. Also, the mortality at 4 ug/ml in [14] stood at 0%. Moreover, the MIC in [5] is above 64 µg/mL. Further, the mortality result in data set [15] was “Nd(Insoluble)”. Further, the half-life at 1 mg/ml in data set [6] was 858 min. The mortality at 50 ug/ml in data set [16] is 0%. For the same compound, in data set [17], the mortality at 20 ug/ml came to 0%.

As for `C#CCCCCCCCCC(=O)OCC[C@@H]1C(=O)NC(=C)/C=C/C(=O)N[C@H](C)C(=O)N[C@@H](C(C)C)C(=O)O[C@H]1[C@H](C)CCCCCC`, in data set [10], the Stability entry is “Stable”. Further, the IC50 in data set [2] worked out at 4.41 µM. The outcome in [18] was Active. The compound further had a minimum inhibitory concentration (MIC) in [5] above 64 µg/mL.

On to `Cc1ccc(NC(=O)c2ccc(CN3CCN(C)CC3)cc2)cc1Nc1nccc(-c2cccnc2)n1` [IMATINIB], for which the “growth inhibition (GI)” value in data set [9] worked out at 71%. In addition, the mortality at 0.8 ug/ml in data set [11] is 0%. In addition, the mortality at 4 ug/ml in [14] came out at 0%. Besides, in [19], the mortality at 100 ug/ml worked out at 100%. Also, the mortality at 50 ug/ml in data set [16] stood at 0%. Moreover, the mortality at 20 ug/ml in [17] came out at 0%.

For the origin of these results see ChEMBL document CHEMBL3992529, “Total Syntheses and Biological Activities of Vinylamycin Analogues” (J Med Chem, 2017).
